NPY-Y2 antag – antagonists of human neuropeptide Y receptor Y2 | P49146 | NPY-Y2 expressing cells, antagonist mode | inhibition, % at 2.7 µM | 0.99% of 140,000 active | AID 793;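 further: 0% = vehicle with agonist challenge and 100% = reference antagonist with challenge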
S1P4 antag – blocks the human S1P4 receptor | O95977 | S1P4-expressing cells, antagonist mode, reporter read-out | inhibition, % at 4.98 µM | 0.26% of 220,000 active | AID 1510; in the data active means inhibition above about 29%;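 further: 0% = wells stimulated with agonist and 100% = vehicle wells without agonist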
S1P4 agonist – agonists of human S1P4 receptor; O95977; S1P4-expressing cell line, agonist reporter assay; activation, % at 4.98 µM; 0.35% of 220,000 active; in the data active means activation above about 11%;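 further: 0% = DMSO vehicle and 100% = reference agonist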
NPY Y1 blocker – antagonists of human neuropeptide Y receptor Y1; P25929; HEK293-CNG Y1 cells, membrane potential fluorescence; NPY at EC95, then isoproterenol; inhibition, % at 3.6 µM; 1% of 200,000 active;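 active means inhibition above the campaign mean inhibition of all tested compounds plus 3 SD, cut at about 20% in these data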;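 further: 0% = DMSO wells given NPY plus isoproterenol and 100% = isoproterenol alone without NPY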
Target sequence (P25929 whole entry, looked up): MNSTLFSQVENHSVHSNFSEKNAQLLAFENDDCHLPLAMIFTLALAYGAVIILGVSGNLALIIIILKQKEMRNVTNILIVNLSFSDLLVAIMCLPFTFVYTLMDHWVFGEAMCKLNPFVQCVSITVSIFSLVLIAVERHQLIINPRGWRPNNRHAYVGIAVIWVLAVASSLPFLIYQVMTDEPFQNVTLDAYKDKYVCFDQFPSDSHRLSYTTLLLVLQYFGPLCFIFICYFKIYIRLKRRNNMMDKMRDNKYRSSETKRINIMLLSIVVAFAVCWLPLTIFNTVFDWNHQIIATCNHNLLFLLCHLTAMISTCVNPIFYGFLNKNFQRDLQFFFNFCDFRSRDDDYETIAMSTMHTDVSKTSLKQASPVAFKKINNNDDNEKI
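Test system: HEK293 cells co-expressing NPY Y1 receptor and cyclic-nucleotide gated channel; Also added: NPY (25 nM), isoproterenol (1 µM), Ro 20-1724 (25 µM); Compound dosing: one concentration, 3.6 µM, in 0.4% DMSO; Timing: dye 3 h, compound 60 min room temperature, stimulation 45 min; Technique: Membrane-potential fluorescent dye readout.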
NPY-Y1 PAM-ag – potentiates or activates human NPY-Y1 receptor. 0.37% of 220,000 active. activation, % at 3.6 µM. P25929. NPY-Y1 expressing cells, potentiator/agonist activation. AID 1304; in the data active means activation above about 33%, passing the limit was not always enough;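 further: cells stimulated with NPY at EC10 then isoproterenol at EC100; 0% = low agonist plus stimulus and 100% = saturating agonist plus stimulus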
NPY-Y2 PAM-ag – potentiators or agonists of human neuropeptide Y receptor Y2; P49146; cells expressing NPY-Y2, potentiator/agonist read-out; activation, % at 3.6 µM; 0.45% of 220,000 active; AID 1359; in the data active means activation above about 27%;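 further: cells stimulated with NPY near EC25 plus isoproterenol at EC100; 0% = vehicle plus submaximal agonist and 100% = vehicle plus saturating agonist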
NPY-Y1 ant conf – confirmation of human neuropeptide Y receptor Y1 antagonists; shares compounds with NPY Y1 blocker; HEK293-CNG NPY-Y1, membrane potential fluorescence, cAMP; NPY challenge against isoproterenol-raised cAMP; inhibition, % at 3.6 µM; 21% of 1,200 active; in the data active means inhibition above about 20%;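 further: 0% = vehicle with agonist plus stimulus and 100% = stimulus alone without agonist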
NPY2 antag ctr – antagonizes human NPY-Y2, counter-screen to NPY-Y1 antagonists; shares compounds with NPY Y1 blocker; AID 1255; 28% of 1,200 active; HEK293 NPY-Y2 CNG membrane potential fluorescence, antagonism; cells given NPY, then isoproterenol; inhibition, % at 3.6 µM;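 further: 0% = DMSO with agonist challenge and 100% = reference antagonist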
Numbers without * were called inactive; . = no result shown. Hits are enriched below; roughly 2.4% of the tested compounds scored in any of these assays. Unless noted, no stated cut-off is given here; in the data, active means inhibition above about 17%; inactive means the rest.

SMILES | NPY-Y2 antag | S1P4 antag | S1P4 agonist | NPY Y1 blocker | NPY-Y1 PAM-ag | NPY-Y2 PAM-ag | NPY-Y1 ant conf | NPY2 antag ctr
COc1ccc(CN2C(=O)c3ccccc3C2C(=O)NC2CCCC(C)C2C)c(OC)c1 (centres undefined) | . | 0 | -1 | 36* | -16 | -8 | 10 | 7
O=C(Cn1c(-c2cscn2)nc2ccccc21)Nc1cc(F)ccc1F | 3 | -11 | -2 | 0 | -26 | 4 | . | .
CCN1CCN(C(=O)Nc2cccc(C(F)(F)F)c2)CC1 | -1 | 1 | 1 | 2 | -16 | 3 | . | .
CCCCC(=O)OCC(=O)Nc1cccc(S(=O)(=O)NC2=NCCCCC2)c1 | . | -11 | -1 | 1 | 4 | 1 | . | .
Cc1ccc2nc3c(c(C(=O)O)c2c1)CCC3 | 8 | 11 | 0 | 22* | -38 | -2 | 5 | 11
CCCCC(O)(CCCC)C(=O)NN(C(=O)OCC)c1ccccc1 | 16 | -9 | 0 | 34* | -24 | -11 | 10 | 9
N#Cc1cnc(N)c(Br)c1 | . | -20 | 0 | 2 | 3 | 0 | . | .
CC1CC(C)C[N+](=C2C=C(N3CCCC3)CC(C)(C)C2)C1 (centres undefined) | . | -18 | 1 | 42* | -10 | 15 | 31* | 13
N#Cc1ccc(COn2nnc3ccccc32)cc1 | . | -17 | 2 | 8 | 14 | 1 | . | .
CCOC(=O)c1c(C)n(-c2ccc(C)cc2)c2ccc(OCC(O)CNCCCO)cc12 (centres undefined) | . | 12 | -2 | 29* | -71 | -56 | 36* | 41*
O=C(NCc1ccccc1F)c1ccc(S(=O)(=O)Nc2cccc(C(F)(F)F)c2)cc1 | -2 | -7 | 1 | -5 | 20 | 13 | . | .
Cc1nn(C)c(C(=O)NNC(=O)Nc2cccc(C(F)(F)F)c2)c1Cl | . | -20 | 2 | -3 | 8 | 11 | . | .
O=C(CSCc1nc2ccccc2[nH]1)N1CCN(c2cccc(Cl)c2)CC1 | -2 | 10 | -1 | 21* | -8 | -17 | 4 | 4
O=C(NCCc1ccccc1)C(=O)c1c(-c2ccccc2)[nH]c2ccccc12 | 1 | 5 | 2 | 6 | -7 | 16 | . | .
CN(C)CCn1c(=N)n(CC(O)c2ccc(Cl)c(Cl)c2)c2ccccc21 (centres undefined) | . | 16 | 0 | 23* | -16 | -33 | 16 | 29*
CC(C)COCC(CN(Cc1ccccc1)c1ccccc1)N1CCCC1 (centres undefined) | . | 19 | -1 | 31* | -11 | -22 | 18 | 17
CCOc1cccc2sc(N(CCN(CC)CC)C(=O)c3ccc(S(=O)(=O)N4CCCCC4)cc3)nc12 | . | -11 | 1 | 26* | -5 | -7 | 4 | 5
COc1ccc(CSc2nc3ccccc3c(=O)n2CCCN2CCOCC2)cc1F | . | 10 | 1 | 28* | -35 | -22 | 14 | 14
O=C(CN1C(=O)C2CC=CCC2C1=O)N1CCN(c2ccc([N+](=O)[O-])cc2)CC1 (centres undefined) | . | 17 | 1 | . | -18 | 1 | . | .
Cc1noc(C)c1CSc1nnc(-c2ccccc2F)n1CCc1ccccc1 | 12 | 16 | -2 | 20* | -15 | 9 | 4 | 4
COc1ccc(-c2nc(C#N)c(NCCCN(C)C)o2)cc1OC | -2 | -5 | 0 | 1 | -9 | 4 | . | .
COc1cccc(/C(C#N)=C/c2c(-c3ccc(Cl)cc3)nc3c(C)cccn23)c1 | 2 | -3 | 0 | 23* | 0 | -4 | 4 | 2
Cc1nc(/N=C(\N)N(C)C)[nH]c(=O)c1C | . | -7 | 1 | . | 9 | -5 | . | .
Cc1ccccc1-n1nnnc1SCC(=O)N(C)C1CCS(=O)(=O)C1 (centres undefined) | . | 3 | 1 | -3 | -4 | 5 | . | .
Cc1sc2c(c1C)C(=O)/C(=C\Nc1ccccn1)S(=O)(=O)N2C | . | -10 | -1 | . | -14 | -12 | . | .
SMILES | NPY-Y2 antag | S1P4 antag | S1P4 agonist | NPY Y1 blocker | NPY-Y1 PAM-ag | NPY-Y2 PAM-ag | NPY-Y1 ant conf | NPY2 antag ctr
COc1ccc(C[C@H]2CN3C(=NC[C@@H]3Cc3ccccc3)N2CCNC(=O)CCC2CCCCC2)cc1 | . | -3 | -1 | 33* | -15 | -42 | 35* | 36*
COC(=O)C1=C(C)NC2=C(C(=O)CCC2)C1c1cccs1 (centres undefined) | 0 | -10 | 1 | 1 | 13 | -2 | . | .
Cc1ccc(C(=O)N/C(=C\c2cccnc2)c2nc3ccccc3[nH]2)cc1 | 2 | 0 | 1 | -1 | -11 | 6 | . | .
CCOC(=O)C1(CCOc2ccccc2)CCN(Cc2cccn2-c2ncccn2)CC1 | . | 7 | 1 | 25* | -10 | -25 | 11 | 12
O=Cc1cc2ccccc2nc1SCc1ccc(Cl)cc1 | 2 | -9 | 1 | 26* | 9 | -13 | -5 | 7
O=C(NNc1cccc(Cl)n1)c1ccccc1CC[N+](=O)[O-] | . | 18 | -1 | 23* | 20 | 8 | 2 | -1
COCCNC(=O)C(c1cccs1)N(Cc1cccs1)C(=O)Cn1nnc2ccccc21 (centres undefined) | -3 | -10 | 2 | 3 | -28 | -3 | . | .
Cc1nc2cc(-c3sccc3-n3cccc3)nn2c(C)c1C | 2 | 24 | -1 | 22* | -60 | -31 | 17 | 20*
CCN(CC)C(=O)C(=O)c1cn(CCOc2ccccc2)c2ccccc12 | . | -13 | 1 | 0 | 7 | -2 | . | .
COc1cccc(N(CC(=O)NCC2CCCO2)C(=O)CCC(=O)Nc2nccs2)c1 (centres undefined) | . | 10 | 1 | -1 | 6 | 4 | . | .
O=c1[nH]c(CSc2nnc(-c3ccccc3)n2-c2ccccc2)nc2ccccc12 | 2 | 4 | 1 | -2 | 2 | -12 | . | .
Cc1ccccc1NC(=O)C1CCCN(S(=O)(=O)c2cccc3cccnc23)C1 (centres undefined) | 0 | 11 | -1 | 96* | 8 | -9 | 2 | 3
CCc1ccc(/C=C\C(=O)N2CCc3ccccc3C2)cc1 | 11 | 8 | -3 | 21* | -21 | -28 | 9 | 10
Clc1ccc(C[n+]2cc(-c3ccccc3)n3c2CCCCC3)c(Cl)c1 | . | -8 | 1 | 50* | -29 | -14 | 33* | 22*
CCOC(=O)C(=Cc1ccc(F)cc1)C(=O)OCC | 1 | 19 | -1 | -1 | -18 | -1 | . | .
CCOC(=O)C1(CCCc2ccccc2)CCN(Cc2cn(CC)nc2C)CC1 | . | 2 | 4 | 6 | 1 | -9 | . | .
Oc1ccc(-c2[nH]ncc2-c2cnn(-c3ccccc3)c2)c(O)c1 | . | 5 | 1 | 25* | 13 | 11 | 12 | -1

Assay outcomes from PubChem BioAssay.
